Source: PubChem BioAssay (NMMLSC)
RGS16-Gao: regulators of human RGS16-Galphao interaction; 220,000 tested, 0.38% active; bead-based flow cytometry RGS16-Galphao binding, fluorescence; actives lie on both sides; AID 1441; binding response (% of control), % at 10 µM; O15492+P09471;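 also: Galphao activated by GDP with aluminum fluoride before binding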
RGS7-Gao reg: human RGS7-Galphao interaction regulation | Multiplexed bead flow cytometry, RGS7-Galphao binding; actives lie on both sides | binding response (% of control), % at 10 µM | 220,000 tested, 0.35% active; in the data active = binding response below about 49% or above about 150%; inconclusive = no clear call, values can overlap the other calls; inactive = in between;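 also: fluorescent Galphao held in activated GDP-AlF4 state binding bead-coupled RGS7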
RGS4-Gao reg: modulates binding of RGS4 to human Galphao; binding response (% of control), % at 10 µM; Multiplexed bead flow cytometry; actives lie on both sides; AID 1415; 220,000 tested, 0.33% active; in the data active = binding response below about 49% or above about 150%; inactive = in between;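 also: fluorescent Galphao activated with aluminum fluoride binding bead-coupled RGS4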
ABCG2 inh: inhibitors of human ABCG2 transporter, ABCB1 counter-screen; inhibition, % at 6.6 µM; IgMXP3 cells, JC-1 efflux, flow cytometry; Q9UNQ0; 190,000 tested, 0.1% active;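 active = inhibition above 80%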;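 also: 0% = DMSO and 100% = nicardipine control wells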
Target sequence (Q9UNQ0 whole entry, looked up): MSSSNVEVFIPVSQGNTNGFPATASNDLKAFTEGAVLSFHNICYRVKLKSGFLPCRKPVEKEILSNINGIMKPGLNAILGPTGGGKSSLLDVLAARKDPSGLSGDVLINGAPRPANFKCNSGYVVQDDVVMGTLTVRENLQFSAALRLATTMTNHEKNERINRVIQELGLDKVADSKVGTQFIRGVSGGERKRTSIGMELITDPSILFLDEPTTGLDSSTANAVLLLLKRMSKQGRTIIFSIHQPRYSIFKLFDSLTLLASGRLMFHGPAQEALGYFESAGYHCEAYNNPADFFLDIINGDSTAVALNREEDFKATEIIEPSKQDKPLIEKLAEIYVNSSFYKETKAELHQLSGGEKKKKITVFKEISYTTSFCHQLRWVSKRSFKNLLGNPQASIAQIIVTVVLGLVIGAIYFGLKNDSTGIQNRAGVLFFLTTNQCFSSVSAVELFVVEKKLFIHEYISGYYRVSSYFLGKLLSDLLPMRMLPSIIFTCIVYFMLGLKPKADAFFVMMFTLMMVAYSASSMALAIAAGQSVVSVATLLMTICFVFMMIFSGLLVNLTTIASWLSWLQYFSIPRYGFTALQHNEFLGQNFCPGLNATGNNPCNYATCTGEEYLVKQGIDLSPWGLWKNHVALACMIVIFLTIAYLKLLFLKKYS
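Read-out basis: Efflux inhibition in percent versus controls | Test system: ABCG2 IgMXP3 and barcoded ABCB1 CCRF-Adr cell mix | Quantity: 3 million cells/mL in well | Schedule: 10 min at 25 °C | Control set: Nicardipine as high control, DMSO as low control | Reagent: JC-1 as fluorescent efflux pump substrate | Signal: Flow cytometry of retained JC-1 fluorescence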
RGS8-Gao reg: modulates binding of RGS8 to human Galphao. multiplexed bead flow cytometry; actives lie on both sides. 220,000 tested, 0.34% active. P09471. response (percent of control binding), % at 10 µM; in the data active = response below about 60% or above about 140%; inactive = in between;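 also: Galphao activated as the GDP aluminium fluoride complex binding bead-coupled RGS8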
ABCB1 inh: human ABCB1 inhibition, ABCG2 as counter-screen. 190,000 tested, 0.067% active. CCRF-Adr cells, JC-1 efflux, flow cytometry. inhibition, % at 6.6 µM. P08183; in the data active = inhibition above about 40%;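 also: 0% = vehicle and 100% = reference inhibitor; higher value means more JC-1 retained so stronger ABCB1 efflux block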
RGS-Gao: modulates binding between human RGS4 and Galphao; 1,600 tested, 99% active; RGS4–Galpha-o binding response, % at 10 µM; shares compounds with RGS16-Gao; AID 1504; multiplexed bead flow cytometry, RGS–Galpha-o binding;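 also: fluorescently labeled Galpha-o bound to GDP with aluminium fluoride binding biotinylated RGS beads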
Biotin-avidin: interferes with biotinylated probe binding to avidin beads. inhibition, % at 10 µM. streptavidin beads, fluorescein-biotin binding, flow cytometry. AID 1783. 1,700 tested, under 10 active. shares compounds with RGS16-Gao;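 active = inhibition above 50%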;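 also: median green fluorescence of gated singlet beads compared with DMSO control wells; 0% = DMSO wells and 100% = complete loss of bead fluorescence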
RGS8-Gao confirm: confirmation of regulators of human RGS8-Galphao interaction. binding response (% of control), % at 10 µM. shares compounds with RGS16-Gao. 1,700 tested, 3% active. AID 1836. bead-based flow cytometry RGS8-Galphao binding, fluorescence; actives lie on both sides; in the data active = binding response below about 72% or above about 130%; inactive = in between;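 also: Galphao activated as GDP AlF4 complex before binding bead RGS8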
RGS7-Gao confirm: confirmation of regulators of human RGS7-Galphao interaction; shares compounds with RGS16-Gao; bead-based flow cytometry RGS7-Galphao binding; actives lie on both sides; response (percent of control binding), % at 10 µM; 1,700 tested, 7.8% active; AID 1837; in the data active = response below about 75% or above about 130%; inactive = in between;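 also: fluorescent Galphao activated with GDP and aluminum fluoride binding bead-coupled RGS7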
RGS16-Gao conf: RGS16-Galphao interaction regulation, single point confirmation; shares compounds with RGS16-Gao; bead-based flow cytometry, RGS16-Galphao binding; actives lie on both sides; response (% of control binding), % at 10 µM; 1,700 tested, 4% active; in the data active = response below about 74% or above about 130%; inactive = in between;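 also: Galphao activated as the GDP aluminium fluoride complex binding bead-coupled RGS16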
RGS4-Gao single: confirmation of regulators of human RGS4-Galphao interaction. shares compounds with RGS16-Gao. binding response (% of control), % at 10 µM. RGS4-Galphao binding, multiplexed bead flow cytometry; actives lie on both sides. 1,700 tested, 4% active; in the data active = binding response below about 74% or above about 130%; inactive = in between
RGS19-Gao conf: RGS19-Galphao interaction regulation, single point confirmation. AID 1841. shares compounds with RGS16-Gao. 1,700 tested, 5% active. bead-based flow cytometry RGS19-Galphao binding; actives lie on both sides. response (percent of control binding), % at 10 µM; in the data active = response below about 50% or above about 160%; inactive = in between;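 also: 100% = no compound control and 0% = blank background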
Starred values were filed as active, the others as inactive; ? = inconclusive; . = no result shown; [ ] = remark or other dose. Shown are actives, neighbours in structure and some others; about 0.9% of the full set was active somewhere. Unless noted, no rule for the calls is given here.

SMILES	RGS16-Gao	RGS7-Gao reg	RGS4-Gao reg	ABCG2 inh	RGS8-Gao reg	ABCB1 inh	Biotin-avidin	RGS8-Gao confirm	RGS7-Gao confirm	RGS16-Gao conf	RGS4-Gao single	RGS19-Gao conf	others
COCCNC(=S)N1CCC(C(=O)c2ccc3c(c2)OCCO3)CC1	103	103	101	10	101	0	.	.	.	.	.	.
CCN(CC)C(=O)c1ccc(S(=O)(=O)NCc2cccnc2)cc1	.	.	.	-1	.	0	2	101	122	106	108	118
Cc1ccc(C(=O)COC(=O)CCC(=O)Nc2ccccc2Cl)cc1[N+](=O)[O-]	127	100	101	6	114	1	.	.	.	.	.	.
CCCS(=O)(=O)c1c(S(=O)(=O)CCC)c2ccc(C(N)=O)cn2c1C(=O)c1ccc(OC)cc1	96	97	92	2	97	0	.	.	.	.	.	.
COc1ccc(CN(C)C2c3ccccc3-c3ccccc32)cc1	186*[activator]	109	114	13	124	1	3	99	99	99	100	90	RGS-Gao=114*
C[C@H](NC(=O)c1nc[nH]c1C(=O)N[C@H](C)c1ccccc1)C(=O)OC(C)(C)C	16*	17*	25*	3	21*	1	0	114	119	122	114	106
COc1ccc(NC(=O)Nc2nnc(N3CCC(C)CC3)s2)cc1OC	110	106	107	16	106	1	.	.	.	.	.	.
Cc1ccc(S(=O)(=O)NCc2ccc(C(=O)NCc3cccnc3)cc2)cc1	119	103	103	1	106	0	.	.	.	.	.	.
O=C(CCC(=O)Nc1ccc(Cl)cc1Cl)NNC(=O)[C@@H]1CCCC[C@@H]1C(=O)O	185*[activator]	107	108	0	128	0	1	101	105	103	103	101	RGS-Gao=108*
O=C(Cc1ccccc1)Nn1c(O)c(/C=C2\C=Nc3ccccc32)sc1=S	262*[activator]	100	99	-16	137	-4	0	100	103	101	103	98	RGS-Gao=99*
O=C1C2C3C=CC(C3)C2C(=O)N1CCN1CCN(Cc2ccc([N+](=O)[O-])cc2)CC1 (configuration not stated)	98	98	99	2	99	4	.	.	.	.	.	.
CCC(C)NC(=O)CCC(=O)NNc1nc2ccccc2c2nc(C)nn12 (configuration not stated)	100	96	97	3	99	0	.	.	.	.	.	.
COc1ccc(N2CCN(C(CNC(=O)OCc3ccccc3)c3ccco3)CC2)cc1 (configuration not stated)	189*[activator]	106	104	23	124	3	3	103	99	101	100	98	RGS-Gao=104*
CC(C)COc1ncnc2c1sc1nc3c(cc12)COC(C)(C)C3	206*[activator]	?	224*[activator]	.	130	.	-1	102	100	101	100	92
CC1(C)NC(=O)N(CC(=O)Nc2nc(-c3ccc(F)cc3)cs2)C1=O	100	216*[activator]	133	1	94	0	0	95	69*	83	83	49*	RGS-Gao=133*
Cc1ccc(-c2nnc(N3CCCCC3)c3ccccc23)cc1S(=O)(=O)N1CCN(C)CC1	105	103	106	7	102	4	.	.	.	.	.	.
Cc1ccc(NC(=O)Nc2cnccn2)cc1Cl	100	105	102	4	104	0	.	.	.	.	.	.
O=C1/C(=C\c2ccc(-c3ccccc3[N+](=O)[O-])o2)C(c2ccccc2)=NN1c1ccccc1	-1.8*	7.8*	-5.8*	-6	14*	-2	-5	100	86	98	95	86
COc1ccc(-n2nc(C(=O)NCC(=O)N3CCN(c4ccccn4)CC3)c3ccccc3c2=O)cc1Cl	100	102	100	5	104	6	.	.	.	.	.	.
COc1ccc2[nH]c(=O)c(COC(=O)c3cccs3)cc2c1	14	20*	21*	1	22*	1	-2	101	92	98	101	84
Cc1cc(NC(=O)c2ccccc2)nc(C)n1	174	?	174*[activator]	.	150*[activator]	.	0	104	105	105	104	100
CC(C)CC(=O)Nc1cccc(C(C)O)c1 (configuration not stated)	151	203*[activator]	115	1	90	0	2	102	106	99	102	137	RGS-Gao=115*
CCCC(=O)Nc1cccn(Cc2ccccc2Br)c1=O	.	.	.	0	.	0	0	100	102	100	99	114
CS(=O)(=O)N(CC(=O)NCCSCc1ccccc1)c1ccccc1	103	97	102	0	104	0	.	.	.	.	.	.
Cc1ccccc1OCC(=O)N1N=C(c2cccnc2)CC1(O)C(F)(F)F (configuration not stated)	149	107	106	18	110	1	.	.	.	.	.	.
SMILES	RGS16-Gao	RGS7-Gao reg	RGS4-Gao reg	ABCG2 inh	RGS8-Gao reg	ABCB1 inh	Biotin-avidin	RGS8-Gao confirm	RGS7-Gao confirm	RGS16-Gao conf	RGS4-Gao single	RGS19-Gao conf	others
N#Cc1c(C(F)(F)F)cc(C2CC2)[nH]c1=O	106	184*[activator]	109	0	93	0	1	91	91	92	90	79	RGS-Gao=109*
CN(C(=O)CSc1nnnn1-c1ccccc1)C1CCS(=O)(=O)C1 (configuration not stated)	102	97	99	5	104	1	.	.	.	.	.	.
COCCCNC(=O)c1ccc2c3c(onc13)-c1ccccc1C2=O	31	?	43*	.	60	.	0	69*	64*	68*	94	42*
CCCCCC(=O)NC(=S)Nc1ccc(NC(=O)c2ccco2)cc1	179*[activator]	116	110	-4	123	0	-1	105	97	108	102	112	RGS-Gao=110*
N#CCC(=O)NNc1c([N+](=O)[O-])cc(C(F)(F)F)cc1[N+](=O)[O-]	97	?	98	.	97	.	.	.	.	.	.	.
COc1ccc(-n2nc(C(=O)NCC(=O)N3CCN(C)CC3)c3ccccc3c2=O)cc1OC	222	110	108	17	142*[activator]	1	0	100	99	98	98	92	RGS-Gao=108*
